Assay results as given in ChEMBL document CHEMBL1123819, “Synthesis and antifungal activity of a series of novel 1,2-disubstituted propenones” (1987).
≈ marks a conversion by molar mass, not a printed value.

What was measured:
Format in all cases: functional
Trichophyton benhamiae = test: Antifungal activity against Trichophyton asteroides was determined in vitro
Outline: (§1)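 Broth microdilution in Sabouraud's glucose broth; MIC read as the fungistatic end point. Final inocula were 1 × 10^5 cells/mL for the yeast and 1 × 10^5 conidia/mL for the mould and the dermatophyte.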

Aspergillus fumigatus = test: Antifungal activity against Aspergillus fumigatus was determined in vitro; outline: as §1
Candida albicans = test: Antifungal activity against Candida albicans was determined in vitro; outline: as §1

| Structure (SMILES) | MIC (Trichophyton benhamiae) | MIC (Aspergillus fumigatus) | MIC (Candida albicans) |
| --- | --- | --- | --- |
| C=C(C(=O)c1ccc(F)cc1)c1ccc(Cl)cc1Cl | 0.4 µg/mL (≈ 1.36 µM) | 12.5 µg/mL (≈ 42.4 µM) | 3.1 µg/mL (≈ 10.5 µM) |
| C=C(C(=O)c1ccc(Cl)cc1)n1ccccc1=O | 0.8 µg/mL (≈ 3.08 µM) | 2.5 µg/mL (≈ 9.63 µM) | 1.6 µg/mL (≈ 6.16 µM) |
| C=C(Cn1cnc2ccccc2c1=O)C(=O)c1ccc(Cl)cc1 | 3.1 µg/mL (≈ 9.55 µM) | 6.3 µg/mL (≈ 19.4 µM) | 3.1 µg/mL (≈ 9.55 µM) |
| C=C(C(=O)c1ccc(Cl)cc1Cl)n1cccn1 | 1.6 µg/mL (≈ 5.99 µM) | 25 µg/mL (≈ 93.6 µM) | 0.8 µg/mL (≈ 2.99 µM) |
| COc1ccc(C(=O)C(CO)n2cncn2)cc1 (stereo not drawn) | 3.1 µg/mL (≈ 12.5 µM) | 100 µg/mL (≈ 404 µM) | 3.1 µg/mL (≈ 12.5 µM) |
| C=C(C(=O)c1ccc(OC)cc1)n1cncn1 | 0.8 µg/mL (≈ 3.49 µM) | 12.5 µg/mL (≈ 54.5 µM) | 0.8 µg/mL (≈ 3.49 µM) |
| C=C(C(=O)c1ccc(Cl)cc1)n1cc(Cl)ccc1=O | 0.8 µg/mL (≈ 2.72 µM) | 3.1 µg/mL (≈ 10.5 µM) | 0.8 µg/mL (≈ 2.72 µM) |
| C=C(C(=O)c1ccc(Cl)cc1)n1cc(C(=O)OC)ccc1=O | 0.8 µg/mL (≈ 2.52 µM) | 3.1 µg/mL (≈ 9.76 µM) | 0.8 µg/mL (≈ 2.52 µM) |
| C=C(C(=O)c1ccco1)n1cncn1 | 3.1 µg/mL (≈ 16.4 µM) | 6.3 µg/mL (≈ 33.3 µM) | 0.8 µg/mL (≈ 4.23 µM) |
| C=C(C(=O)c1ccc(C(=O)OC)cc1)n1ccccc1=O | 3.1 µg/mL (≈ 10.9 µM) | 50 µg/mL (≈ 177 µM) | 3.1 µg/mL (≈ 10.9 µM) |
| C=C(C(=O)C(C)(C)C)n1cncn1 | 6.3 µg/mL (≈ 35.2 µM) | 6.3 µg/mL (≈ 35.2 µM) | 0.4 µg/mL (≈ 2.23 µM) |
| C=C(C(=O)c1ccc(Cl)cc1)n1cnccc1=O | 1.6 µg/mL (≈ 6.14 µM) | 3.1 µg/mL (≈ 11.9 µM) | 0.4 µg/mL (≈ 1.53 µM) |
| C=C(Cn1cncn1)C(=O)c1ccc(OC)cc1 | 6.3 µg/mL (≈ 25.9 µM) | > 100 µg/mL | 12.5 µg/mL (≈ 51.4 µM) |
| C=C(CN(C)C)C(=O)c1ccc(Cl)cc1 | 6.3 µg/mL (≈ 28.2 µM) | 12.5 µg/mL (≈ 55.9 µM) | 12.5 µg/mL (≈ 55.9 µM) |
| C=C(C(=O)c1ccccc1)n1cc(Cl)ccc1=O | 3.1 µg/mL (≈ 11.9 µM) | 25 µg/mL (≈ 96.3 µM) | 6.3 µg/mL (≈ 24.3 µM) |
| C=C(C(=O)Nc1ccc(Cl)cc1)c1ccc(Cl)cc1Cl | > 100 µg/mL | > 100 µg/mL | > 100 µg/mL |
| C=C(C(=O)c1ccc(F)cc1)n1cncn1 | 0.8 µg/mL (≈ 3.68 µM) | 6.3 µg/mL (≈ 29 µM) | 0.4 µg/mL (≈ 1.84 µM) |
| C=C(C(=O)c1ccc(Cl)cc1)n1c(=O)n(C)c2ccccc21 | 0.4 µg/mL (≈ 1.28 µM) | 1.6 µg/mL (≈ 5.12 µM) | 1.6 µg/mL (≈ 5.12 µM) |
| Clc1ccccc1C(c1ccccc1)(c1ccccc1)n1ccnc1 [CLOTRIMAZOLE] | 0.1 µg/mL (≈ 0.29 µM) | 1.6 µg/mL (≈ 4.64 µM) | 1.6 µg/mL (≈ 4.64 µM) |
| C=C(C(=O)c1ccc(Cl)cc1)n1ncc2ccccc2c1=O | 1.6 µg/mL (≈ 5.15 µM) | 6.3 µg/mL (≈ 20.3 µM) | 0.8 µg/mL (≈ 2.57 µM) |
| C=C(C(=O)c1ccc(Cl)cc1)n1cnc2ccccc2c1=O | 0.1 µg/mL (≈ 0.322 µM) | 0.4 µg/mL (≈ 1.29 µM) | 0.1 µg/mL (≈ 0.322 µM) |

| Structure (SMILES) | MIC (Trichophyton benhamiae) | MIC (Aspergillus fumigatus) | MIC (Candida albicans) |
| --- | --- | --- | --- |
| C=C(C(=O)c1ccc(Cl)cc1)N1C(=O)C=NC(=O)C1C (stereo not drawn) | 3.1 µg/mL (≈ 10.7 µM) | 6.3 µg/mL (≈ 21.7 µM) | 6.3 µg/mL (≈ 21.7 µM) |
| C=C(C(=O)c1ccccc1)n1ccccc1=O | 1.6 µg/mL (≈ 7.1 µM) | 50 µg/mL (≈ 222 µM) | 6.3 µg/mL (≈ 28 µM) |
| C=C(Cn1cncn1)C(=O)c1ccc(-c2ccccc2)cc1 | 0.4 µg/mL (≈ 1.38 µM) | 12.5 µg/mL (≈ 43.2 µM) | 1.6 µg/mL (≈ 5.53 µM) |
| C=C(Cn1cccn1)C(=O)c1ccc(-c2ccccc2)cc1 | 0.8 µg/mL (≈ 2.77 µM) | 12.5 µg/mL (≈ 43.4 µM) | 6.3 µg/mL (≈ 21.8 µM) |
| C=C(Cn1ccccc1=O)C(=O)c1ccsc1 | 6.3 µg/mL (≈ 25.7 µM) | 50 µg/mL (≈ 204 µM) | 50 µg/mL (≈ 204 µM) |
| C=C(C(=O)c1ccc(-c2ccccc2)cc1)n1cncn1 | 0.2 µg/mL (≈ 0.726 µM) | 3.1 µg/mL (≈ 11.3 µM) | 0.4 µg/mL (≈ 1.45 µM) |
| COCC(C(=O)c1ccc(OC)cc1)n1cncn1 (stereo not drawn) | 3.1 µg/mL (≈ 11.9 µM) | 100 µg/mL (≈ 383 µM) | 3.1 µg/mL (≈ 11.9 µM) |
| C=C(C(=O)c1ccc(C)cc1)n1cncn1 | 0.8 µg/mL (≈ 3.75 µM) | 6.3 µg/mL (≈ 29.5 µM) | 0.2 µg/mL (≈ 0.938 µM) |
| CC/C=C(\C(=O)c1ccc(Cl)cc1)n1ccccc1=O | 25 µg/mL (≈ 86.9 µM) | > 100 µg/mL | > 100 µg/mL |
| C=C(Cn1cncn1)C(=O)c1ccsc1 | 6.3 µg/mL (≈ 28.7 µM) | 100 µg/mL (≈ 456 µM) | 12.5 µg/mL (≈ 57 µM) |
| C=C(C(=O)c1ccc(OC)cc1)n1cnc2ccccc2c1=O | 0.4 µg/mL (≈ 1.31 µM) | 6.3 µg/mL (≈ 20.6 µM) | 1.6 µg/mL (≈ 5.22 µM) |
| C=C(C(=O)c1ccc(Cl)cc1Cl)n1ccccc1=O | 0.8 µg/mL (≈ 2.72 µM) | 25 µg/mL (≈ 85 µM) | 0.8 µg/mL (≈ 2.72 µM) |
| C=C(C(=O)c1ccc(-c2ccccc2)cc1)n1cnc2ccccc2c1=O | 25 µg/mL (≈ 70.9 µM) | > 100 µg/mL | > 100 µg/mL |
| C=C(Cn1cncn1)C(=O)c1ccc(Cl)cc1 | 1.6 µg/mL (≈ 6.46 µM) | 12.5 µg/mL (≈ 50.5 µM) | 0.4 µg/mL (≈ 1.61 µM) |
| C=C(C(=O)c1cccs1)c1ccc(Cl)cc1 | 0.1 µg/mL (≈ 0.402 µM) | 3.1 µg/mL (≈ 12.5 µM) | 3.1 µg/mL (≈ 12.5 µM) |
| C=C(C(=O)c1ccc(-c2ccccc2)cc1)n1ccccc1=O | 0.4 µg/mL (≈ 1.33 µM) | 12.5 µg/mL (≈ 41.5 µM) | 0.8 µg/mL (≈ 2.65 µM) |
| C=C(C(=O)c1cccs1)c1ccccc1 | 0.2 µg/mL (≈ 0.933 µM) | 1.6 µg/mL (≈ 7.47 µM) | 1.6 µg/mL (≈ 7.47 µM) |
| C=C(C(=O)N1CCOCC1)c1ccc(Cl)cc1Cl | > 100 µg/mL | > 100 µg/mL | > 100 µg/mL |
| C=C(C(=O)c1ccc(Cl)cc1)n1cc(C)ccc1=O | 0.8 µg/mL (≈ 2.92 µM) | 3.1 µg/mL (≈ 11.3 µM) | 0.8 µg/mL (≈ 2.92 µM) |
| C=C(Cn1ccccc1=O)C(=O)c1ccc(-c2ccccc2)cc1 | 0.8 µg/mL (≈ 2.54 µM) | 50 µg/mL (≈ 159 µM) | 6.3 µg/mL (≈ 20 µM) |
| C=C(C(=O)c1cccs1)n1cncn1 | 1.6 µg/mL (≈ 7.8 µM) | 6.3 µg/mL (≈ 30.7 µM) | 0.4 µg/mL (≈ 1.95 µM) |

| Structure (SMILES) | MIC (Trichophyton benhamiae) | MIC (Aspergillus fumigatus) | MIC (Candida albicans) |
| --- | --- | --- | --- |
| C=C(C(=O)c1ccccc1OC)n1ccccc1=O | 1.6 µg/mL (≈ 6.27 µM) | > 100 µg/mL | 3.1 µg/mL (≈ 12.1 µM) |
| C=C(Cn1c(=O)ccc2ccccc21)C(=O)c1ccc(Cl)cc1 | 3.1 µg/mL (≈ 9.57 µM) | 100 µg/mL (≈ 309 µM) | 25 µg/mL (≈ 77.2 µM) |
| C=C(Cn1ccccc1=O)C(=O)c1ccc(OC)cc1 | 6.3 µg/mL (≈ 23.4 µM) | 100 µg/mL (≈ 371 µM) | 25 µg/mL (≈ 92.8 µM) |
| O=C(c1ccc(Cl)cc1)C(CO)n1cnc2ccccc2c1=O (stereo not drawn) | 0.8 µg/mL (≈ 2.43 µM) | 6.3 µg/mL (≈ 19.2 µM) | 0.8 µg/mL (≈ 2.43 µM) |
| Clc1ccc(COC(Cn2ccnc2)c2ccc(Cl)cc2Cl)c(Cl)c1 (stereo not drawn) [MICONAZOLE] | 0.1 µg/mL (≈ 0.24 µM) | 6.3 µg/mL (≈ 15.1 µM) | 3.1 µg/mL (≈ 7.45 µM) |
| CC(C(=O)c1ccc(Cl)cc1)n1ccccc1=O (stereo not drawn) | > 100 µg/mL | > 100 µg/mL | > 100 µg/mL |
| C=C(Cc1ccccc1)C(=O)c1cccs1 | 6.3 µg/mL (≈ 27.6 µM) | 100 µg/mL (≈ 438 µM) | > 100 µg/mL |
| C=C(C(=O)c1ccc(Cl)cc1)n1c(O)nc2ccccc21 | 3.1 µg/mL (≈ 10.4 µM) | 12.5 µg/mL (≈ 41.8 µM) | 6.3 µg/mL (≈ 21.1 µM) |
| C=C(C(=O)c1ccc(Cl)cc1)N1CC(=O)N=CC1=O | 12.5 µg/mL (≈ 45.2 µM) | > 100 µg/mL | 12.5 µg/mL (≈ 45.2 µM) |
| Clc1ccc(COC(Cn2ccnc2)c2ccc(Cl)cc2Cl)cc1 (stereo not drawn) [ECONAZOLE] | 0.1 µg/mL (≈ 0.262 µM) | 3.1 µg/mL (≈ 8.12 µM) | 3.1 µg/mL (≈ 8.12 µM) |
| C=C(C(=O)c1ccc(Cl)cc1Cl)c1ccc(Cl)cc1Cl | 0.4 µg/mL (≈ 1.16 µM) | > 100 µg/mL | 6.3 µg/mL (≈ 18.2 µM) |
| C=C(C(=O)c1ccc(Cl)cc1)n1c(=O)ccc2ccccc21 | 0.2 µg/mL (≈ 0.646 µM) | 1.6 µg/mL (≈ 5.17 µM) | 3.1 µg/mL (≈ 10 µM) |
| C=C(C)C(=O)c1ccco1 | 1.6 µg/mL (≈ 11.8 µM) | 25 µg/mL (≈ 184 µM) | 25 µg/mL (≈ 184 µM) |
| C=C(C(=O)C(C)(C)C)n1ccccc1=O | 6.3 µg/mL (≈ 30.7 µM) | > 100 µg/mL | 50 µg/mL (≈ 244 µM) |
| C=C(Cn1ccccc1=O)C(=O)c1ccc(Cl)cc1 | 0.8 µg/mL (≈ 2.92 µM) | 25 µg/mL (≈ 91.3 µM) | 1.6 µg/mL (≈ 5.85 µM) |
| O=C(/C(=C/c1ccc(F)cc1)n1ccccc1=O)c1ccc(Cl)cc1 | 12.5 µg/mL (≈ 35.3 µM) | > 100 µg/mL | > 100 µg/mL |
| C=C(C(=O)c1ccc(Cl)cc1)n1cncn1 | 1.6 µg/mL (≈ 6.85 µM) | 6.3 µg/mL (≈ 27 µM) | 0.2 µg/mL (≈ 0.856 µM) |
| C=C(C(=O)c1ccc(C#N)cc1)n1cncn1 | 6.3 µg/mL (≈ 28.1 µM) | 25 µg/mL (≈ 111 µM) | 1.6 µg/mL (≈ 7.14 µM) |
| C=C(C(C)=O)n1cncn1 | 3.1 µg/mL (≈ 22.6 µM) | 25 µg/mL (≈ 182 µM) | 12.5 µg/mL (≈ 91.1 µM) |
